Results reported in ChEMBL document CHEMBL1156147, “Phosphoramidates of 2'-beta-D-arabinouridine (AraU) as phosphate prodrugs; design, synthesis, in vitro activity and metabolism” (Bioorg Med Chem, 2010).
Calls of active or inactive are those of the source. The calls are words filed in the database; no cut-off is given here.

Key:
[1] = system: LoVo; experiment: Cytostatic activity against human LoVo cells after 96 hrs by MTT assay; assay type: functional, cell-based
Procedure, shortened: (§1)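 Cells were seeded at 5 × 10^3 per well and allowed 24 h to adhere. Compound was added from DMSO stocks as decimal dilutions (final 0.1–100 μM) for 96 h at 37 °C, 5% CO2. MTT (final 0.5 mg/mL) was added for 4 h and formazan solubilised in 10% Triton X-100/PBS. Absorbance was read at 540 nm. IC50 is inhibition relative to control.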

[2] = system: Human alphaherpesvirus 1; experiment: Antiviral activity against HSV1 KOS assessed as inhibition of virus-induced cytopathicity by cell based assay; assay type: functional, organism-based
Procedure, shortened: (§2)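 Cytopathicity reduction in confluent HEL, Vero, HeLa, CFKC or MDCK monolayers. Cells were inoculated with 100 CCID50 of virus and allowed 1–2 h adsorption. Residual virus was then removed and cells were incubated with serially varied compound. CPE was scored once complete in untreated infected controls. EC50 is the concentration halving virus-induced cytopathicity.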

[3] = system: U-937; experiment: Cytostatic activity human U937 cells; assay type: functional, cell-based
Procedure, shortened: (§3)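 Leukaemia cells were exposed to serial dilutions from 100 μM down to 0.02 μM for 72 h at 37 °C, 5% CO2. MTS was then added for a further 4 h. Absorbance was read at 490 nm and viability calculated relative to untreated controls. IC50 is the concentration at which 50% of cells are no longer viable.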

[4] = system: Human respirovirus 3; experiment: Antiviral activity against Human parainfluenza virus 3 assessed as inhibition of virus-induced cytopathicity by cell based assay; assay type: functional, organism-based; procedure, shortened: as §2
[5] = system: Human alphaherpesvirus 1; experiment: Antiviral activity against thymidine kinase deficient acyclovir resistant HSV1 KOS assessed as inhibition of virus-induced cytopathicity by cell based assay; assay type: functional, organism-based
[6] = system: MCF7; experiment: Cytostatic activity against human MCF7 cells after 96 hrs by MTT assay; assay type: functional, cell-based; settings: MCF7, 96 h; procedure, shortened: as §1
[7] = system: KG-1; experiment: Cytostatic activity human KG1 cells; assay type: functional, cell-based; procedure, shortened: as §3
[8] = system: Human immunodeficiency virus 2; experiment: Antiviral activity against HIV2 infected human CEM cells assessed as inhibition of syncytia formation after 4 days; assay type: functional, organism-based; settings: CCRF-CEM
Procedure, shortened: (§4)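 Human CEM cells (~3 × 10^5 cells/mL) were infected with ~100 CCID50/mL of HIV-1(IIIB) or HIV-2(ROD) and seeded with compound dilutions. Syncytia formation was examined microscopically after 4 days at 37 °C. EC50 is the concentration reducing virus-induced cytopathicity by 50%.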

[9] = system: CCRF-CEM; experiment: Cytostatic activity human CEM cells; assay type: functional, cell-based
[10] = system: A549; experiment: Cytostatic activity against human A549 cells after 96 hrs by MTT assay; assay type: functional, cell-based; settings: A549, 96 h; procedure, shortened: as §1
[11] = system: Vaccinia virus; experiment: Antiviral activity against Vaccinia virus lederle assessed as inhibition of virus-induced cytopathicity by cell based assay; assay type: functional, organism-based; settings: Orthopoxvirus vaccinia
[12] = system: Respiratory syncytial virus; experiment: Antiviral activity against Respiratory syncytial virus Long assessed as inhibition of virus-induced cytopathicity by cell based assay; assay type: functional, organism-based; procedure, shortened: as §2
[13] = system: Punta Toro virus; experiment: Antiviral activity against Punta Toro virus assessed as inhibition of virus-induced cytopathicity by cell based assay; assay type: functional, organism-based; procedure, shortened: as §2
[14] = system: PC-3; experiment: Cytostatic activity against human PC3 cells after 96 hrs by MTT assay; assay type: functional, cell-based; settings: PC-3, 96 h; procedure, shortened: as §1
[15] = system: Mammalian orthoreovirus 1; experiment: Antiviral activity against Reovirus 1 assessed as inhibition of virus-induced cytopathicity by cell based assay; assay type: functional, organism-based; procedure, shortened: as §2
[16] = system: HL-60; experiment: Cytostatic activity against human HL60 cells; assay type: functional, cell-based; procedure, shortened: as §3
[17] = system: Influenza A virus; experiment: Antiviral activity against influenza A virus H1N1 assessed as inhibition of virus-induced cytopathicity by cell based assay; assay type: functional, organism-based
[18] = system: L1210; experiment: Cytostatic activity mouse L1210 cells; assay type: functional, cell-based
[19] = system: Vesicular stomatitis virus; experiment: Antiviral activity against Vesicular stomatitis virus assessed as inhibition of virus-induced cytopathicity by cell based assay; assay type: functional, organism-based
[20] = system: NB-4; experiment: Cytostatic activity against human NB4 cells; assay type: functional, cell-based; procedure, shortened: as §3
[21] = system: Sindbis virus; experiment: Antiviral activity against Sindbis virus assessed as inhibition of virus-induced cytopathicity by cell based assay; assay type: functional, organism-based; procedure, shortened: as §2
[22] = system: Influenza A virus; experiment: Antiviral activity against influenza A virus H3N2 assessed as inhibition of virus-induced cytopathicity by cell based assay; assay type: functional, organism-based
[23] = system: Human immunodeficiency virus 1; experiment: Antiviral activity against HIV1 3B infected human CEM cells assessed as inhibition of syncytia formation after 4 days; assay type: functional, organism-based; settings: CCRF-CEM; procedure, shortened: as §4
[24] = system: Coxsackievirus B4; experiment: Antiviral activity against Coxsackievirus B4 assessed as inhibition of virus-induced cytopathicity by cell based assay; assay type: functional, organism-based; procedure, shortened: as §2
[25] = system: Human alphaherpesvirus 2; experiment: Antiviral activity against Herpes simplex virus2 G assessed as inhibition of virus-induced cytopathicity by cell based assay; assay type: functional, organism-based; settings: strain G; procedure, shortened: as §2
[26] = Metabolic stability assessed as half life in the presence of carboxypeptidase Y after 3 hrs at pH 7.6; assay type: ADME; settings: Saccharomyces cerevisiae (yeast)

Row | SMILES | inhibition [2] | IC50 [3] | inhibition [4] | inhibition [5] | IC50 [7] | inhibition [8] | IC50 [9] | inhibition [11] | inhibition [12] | inhibition [13] | inhibition [15] | IC50 [16] | inhibition [17] | IC50 [18] | inhibition [19] | IC50 [20] | inhibition [21] | inhibition [22] | inhibition [23] | inhibition [24] | other results
1 | O=C(CNP(=O)(OC[C@H]1O[C@@H](n2ccc(=O)[nH]c2=O)[C@@H](O)[C@@H]1O)Oc1ccccc1)OCc1ccccc1 (some centres not stated) | inactive | > 100 µM | inactive | inactive | 39 µM | inactive | 196 µM | inactive | inactive | inactive | inactive | > 100 µM | inactive | 256 µM | inactive | 52 µM | inactive | inactive | inactive | inactive | IC50 [1]: > 100 µM; IC50 [6]: > 100 µM; IC50 [10]: > 100 µM; IC50 [14]: > 100 µM; inhibition [25]: inactive
2 | C[C@H](NP(=O)(OC[C@H]1O[C@@H](n2ccc(=O)[nH]c2=O)[C@@H](O)[C@@H]1O)Oc1ccccc1)C(=O)OCc1ccccc1 (some centres not stated) | inactive | 92 µM | inactive | inactive | 63 µM | inactive | 188 µM | inactive | inactive | inactive | inactive | > 100 µM | inactive | 184 µM | inactive | 38 µM | inactive | inactive | inactive | inactive | IC50 [1]: > 100 µM; IC50 [6]: > 100 µM; half-life [26]: 15 min; IC50 [10]: > 100 µM; IC50 [14]: > 100 µM; inhibition [25]: inactive
3 | CC(C)OC(=O)[C@H](C)NP(=O)(OC[C@H]1O[C@@H](n2ccc(=O)[nH]c2=O)[C@@H](O)[C@@H]1O)Oc1cccc2ccccc12 (some centres not stated) | inactive | > 100 µM | inactive | inactive | 67 µM | inactive | 181 µM | inactive | inactive | inactive | inactive | 84 µM | inactive | 250 µM | inactive | 77 µM | inactive | inactive | inactive | inactive | IC50 [1]: > 100 µM; IC50 [6]: > 100 µM; IC50 [10]: > 100 µM; IC50 [14]: > 100 µM; inhibition [25]: inactive
4 | C[C@@H](NP(=O)(OC[C@H]1O[C@@H](n2ccc(=O)[nH]c2=O)[C@@H](O)[C@@H]1O)Oc1ccccc1)C(=O)OCc1ccccc1 (some centres not stated) | inactive | > 100 µM | inactive | inactive | 90 µM | inactive | 313 µM | inactive | inactive | inactive | inactive | 92 µM | inactive | 470 µM | inactive | 88 µM | inactive | inactive | inactive | inactive | IC50 [1]: > 100 µM; IC50 [6]: 50 µM; IC50 [10]: > 100 µM; IC50 [14]: > 100 µM; inhibition [25]: inactive
5 | O=c1ccn([C@@H]2O[C@H](CO)[C@@H](O)[C@@H]2O)c(=O)[nH]1 [ARAURIDINE] | inactive | > 100 µM | inactive | inactive | 25 µM | inactive | > 500 µM | inactive | inactive | inactive | inactive | 90 µM | inactive | 170 µM | inactive | 69 µM | inactive | inactive | inactive | inactive | inhibition [25]: inactive
6 | COC(=O)[C@H](C)NP(=O)(OC[C@H]1O[C@@H](n2ccc(=O)[nH]c2=O)[C@@H](O)[C@@H]1O)Oc1ccccc1 (some centres not stated) | inactive | > 100 µM | inactive | inactive | 32 µM | inactive | > 500 µM | inactive | inactive | inactive | inactive | > 100 µM | inactive | > 500 µM | inactive | 53 µM | inactive | inactive | inactive | inactive | IC50 [1]: > 100 µM; IC50 [6]: > 100 µM; IC50 [10]: > 100 µM; IC50 [14]: > 100 µM; inhibition [25]: inactive
